# Reference: ChEMBL document CHEMBL1131438, “Inactivation of O6-alkylguanine-DNA alkyltransferase. 1. Novel O6-(hetarylmethyl)guanines having basic rings in the side chain” (J Med Chem, 1998)
# Key:
# [1] = biological target: T1, Methylated-DNA--protein-cysteine methyltransferase (Homo sapiens, UniProt P16455); experiment: O6-Alkylguanine-DNA Alkyltransferase-Inactivating Activity (Concentration of inactivator required to produce 50% reduction in alkyltransferase activity)
# T1 sequence (P16455 whole entry): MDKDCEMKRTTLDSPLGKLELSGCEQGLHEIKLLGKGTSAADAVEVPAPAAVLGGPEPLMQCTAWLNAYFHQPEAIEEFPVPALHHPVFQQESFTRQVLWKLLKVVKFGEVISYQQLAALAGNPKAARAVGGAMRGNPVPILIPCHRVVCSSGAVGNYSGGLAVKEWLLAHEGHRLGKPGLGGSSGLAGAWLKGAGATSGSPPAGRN
# How it was run: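 Pure recombinant human ATase (50–60 fmol, titrated so ATase is limiting) preincubated 1 h at 37 °C with varying inactivator in 200 µL buffer (50 mM Tris-HCl pH 8.3, 3 mM DTT, 1 mM EDTA, 1 mg/mL BSA) plus 10 µg calf thymus DNA. Then 3H-methylated DNA substrate (4 µg DNA, 100 fmol O6-methylguanine) added, 1 h at 37 °C. After acid hydrolysis, 3H-methylated protein counted by scintillation. Duplicates, experiments repeated several times.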
# [2] = In vitro half-life at 37 degree Centigrade in phosphate-buffered saline(PBS; pH =7-7.2); assay type: ADME
# [3] = biological target: T1, Methylated-DNA--protein-cysteine methyltransferase; experiment: O6-Alkylguanine-DNA Alkyltransferase-Inactivating Activity in Raji cells (Concentration of inactivator required to produce 50% reduction in alkyltransferase activity); assay type: cell-based
# How it was run: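 Raji cells in RPMI + 10% horse serum, 10^6/mL, exposed to inactivator or DMSO vehicle for 2 h at 37 °C. Cells washed, sonicated in Tris-DTT-EDTA buffer pH 8.3 with leupeptin, PMSF added, debris spun out. Supernatant ATase measured by transfer of 3H-methyl from O6-methylguanine DNA substrate to protein; activity expressed as % of untreated controls.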
Compound,IC50 [1],half-life [2],IC50 [3]
NC1=Nc2nc[nH]c2C(OCc2ccncc2)N1 (stereo not given),130 nM,> 2880 min,200 nM
NC1=Nc2nc[nH]c2C(OCc2ccco2)N1 (stereo not given),80 nM,22.8 min,120 nM
NC1=Nc2nc[nH]c2C(OCc2ccc(Br)s2)N1 (stereo not given),5 nM,117 min,10 nM
NC1=Nc2nc[nH]c2C(OCc2ccccn2)N1 (stereo not given),–,> 2880 min,6000 nM
Cn1cncc1COC1N=C(N)Nc2[nH]cnc21 (stereo not given),8500 nM,11.4 min,21000 nM
NC1=Nc2nc[nH]c2C(OCc2cnsc2)N1 (stereo not given),70 nM,> 2880 min,70 nM
NC1=Nc2nc[nH]c2C(OCc2cnco2)N1 (stereo not given),350 nM,> 2880 min,220 nM
NC1=Nc2nc[nH]c2C(OCc2cnc3c(c2)OCO3)N1 (stereo not given),230 nM,> 2880 min,90 nM
NC1=NC(OCc2ccnc(Cl)c2)c2[nH]cnc2N1 (stereo not given),40 nM,> 2880 min,50 nM
NC1=NC(OCc2cncc(Br)c2)c2[nH]cnc2N1 (stereo not given),250 nM,> 2880 min,200 nM
NC1=NC(OCc2cccs2)c2[nH]cnc2N1 (stereo not given),18 nM,40.2 min,30 nM
NC1=NC(OCc2ccc[n+]([O-])c2)c2[nH]cnc2N1 (stereo not given),1400 nM,> 2880 min,5400 nM
NC1=Nc2nc[nH]c2C(OCc2ccc(Cl)nc2)N1 (stereo not given),200 nM,> 2880 min,120 nM
NC1=Nc2nc[nH]c2C(OCc2cccnc2)N1 (stereo not given),430 nM,> 2880 min,220 nM
NC1=NC(OCc2cncs2)c2[nH]cnc2N1 (stereo not given),33 nM,> 2880 min,60 nM
Nc1nc(OCc2ccccc2)c2[nH]cnc2n1 [6-O-BENZYLGUANINE],–,> 2880 min,–
